Reference: ChEMBL document CHEMBL1135374, “New series of aryloxypropanolamines with both human beta(3)-adrenoceptor agonistic activity and free radical scavenging properties” (2002)

What was measured:
Bos taurus [1] = organism: Bos taurus; test: Oxidation was assessed indirectly by measuring bovine serum albumin thiol protection by using Ellman''s test at 1 mM; type: functional
Summary of the method: (§1)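 Hydroxyl radicals from Fenton reaction (Fe2+/H2O2) oxidize BSA. Remaining thiols measured by Ellman's test. Compound present at the stated concentration. Reported as % protection relative to Trolox. Mean ± SEM of three experiments, ANOVA (p < 0.05).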

[2] = target: Beta-3 adrenergic receptor (Homo sapiens) (UniProt P13945); test: Beta adrenergic activity as cAMP production in human Beta3 adrenergic receptor expressing COS-7 cells with propranolol; type: functional, cell-based
Beta-3 adrenergic receptor (Homo sapiens), sequence (P13945 whole entry, looked up): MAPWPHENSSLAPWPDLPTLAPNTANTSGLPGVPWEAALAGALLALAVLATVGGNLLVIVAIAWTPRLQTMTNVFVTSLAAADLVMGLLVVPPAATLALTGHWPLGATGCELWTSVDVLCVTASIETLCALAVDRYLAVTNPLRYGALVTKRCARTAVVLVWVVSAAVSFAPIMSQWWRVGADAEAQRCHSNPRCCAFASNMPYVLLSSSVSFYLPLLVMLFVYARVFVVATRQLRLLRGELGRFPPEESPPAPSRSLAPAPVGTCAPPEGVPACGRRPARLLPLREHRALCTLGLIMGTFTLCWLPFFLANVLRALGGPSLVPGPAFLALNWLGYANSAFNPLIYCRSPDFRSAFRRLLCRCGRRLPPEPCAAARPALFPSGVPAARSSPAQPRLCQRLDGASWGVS
Summary of the method: (§2)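 COS-7 cells in DMEM/10% FBS at 37 °C, 5% CO2, lipofected with human β3-receptor plasmid at 70-80% confluence, then grown 24 h. Cells preincubated 30 min at 37 °C in serum-free DMEM/25 mM HEPES pH 7.5, then exposed 20 min to 10 μM compound with 0.24 mM IBMX, with or without 0.1 μM propranolol. cAMP in TCA extract measured by RIA, expressed as pmol/min/well.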

Bos taurus [3] = organism: Bos taurus; test: Oxidation was assessed indirectly by measuring bovine serum albumin (BSA) thiol protection from the formation of thiobarbituric acid reactive substances (TBARs) by TBARs test at 10 uM; type: functional
[4] = target: Beta-3 adrenergic receptor (Homo sapiens) (UniProt P13945); test: Beta adrenergic activity was determined by measuring cAMP production on human Beta3 adrenergic transfected COS-7 cells; type: functional, cell-based; summary of the method: as §2
Bos taurus [5] = organism: Bos taurus; test: Oxidation was assessed indirectly by measuring bovine serum albumin (BSA) thiol protection from the formation of thiobarbituric acid reactive substances (TBARs) by TBARs test at 100 uM; type: functional
Bos taurus [6] = organism: Bos taurus; test: Oxidation was assessed indirectly by measuring bovine serum albumin (BSA) thiol protection from the formation of thiobarbituric acid reactive substances (TBARs) by TBARs test at 500 uM; type: functional
Summary of the method: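 Plasma lipid peroxidation induced by Fenton-generated hydroxyl radicals (Fe2+/H2O2), with compound at the stated concentration. Thiobarbituric acid reactive substances quantified. Expressed as % protection relative to Trolox. Mean ± SEM, three experiments, ANOVA (p < 0.05).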

Bos taurus [7] = organism: Bos taurus; test: Oxidation was assessed indirectly by measuring bovine serum albumin thiol protection by using Ellman''s test at 500 uM; type: functional; summary of the method: as §1
COS-7 = test: CyclicAMP production in untransfected COS-7 cell control; type: functional
Summary of the method: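 Non-transfected COS-7 cells grown in DMEM/10% FBS at 37 °C, 5% CO2. Preincubated 30 min at 37 °C in serum-free DMEM/25 mM HEPES pH 7.5, then given 10 μM compound plus 0.24 mM IBMX and 0.1 μM propranolol for 20 min. cAMP in cold 5% TCA extract quantified by RIA, pmol/min/well.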

Bos taurus [8] = organism: Bos taurus; test: Oxidation was assessed indirectly by measuring bovine serum albumin(BSA) thiol protection from the formation of thiobarbituric acid reactive substances (TBARs) by TBARs test at 10 uM; type: functional
Bos taurus [9] = organism: Bos taurus; test: Oxidation was assessed indirectly by measuring bovine serum albumin(BSA) thiol protection from the formation of thiobarbituric acid reactive substances (TBARs) by TBARs test at 500 uM; type: functional
Bos taurus [10] = organism: Bos taurus; test: Oxidation was assessed indirectly by measuring bovine serum albumin(BSA) thiol protection from the formation of thiobarbituric acid reactive substances (TBARs) by TBARs test at 100 uM; type: functional
Bos taurus [11] = organism: Bos taurus; test: Oxidation was assessed indirectly by measuring bovine serum albumin (BSA) thiol protection by using Ellman''s test at 500 uM; type: functional; summary of the method: as §1
Bos taurus [12] = organism: Bos taurus; test: Oxidation was assessed indirectly by measuring bovine serum albumin (BSA) thiol protection by using Ellman''s test at 1 mM; type: functional; summary of the method: as §1

Row | cAMP production (pM min-1 well-1) [2] | cAMP production (pM min-1 well-1) [4] | SMILES | Protection (Bos taurus [1]) [%] | Protection (Bos taurus [3]) [%] | Protection (Bos taurus [5]) [%] | Protection (Bos taurus [6]) [%] | Protection (Bos taurus [7]) [%] | cAMP production (COS-7) [pmol/min/well] | other results
1 | 21.4 | 97.4 | CC(C)(C)c1cc(CCCOc2ccc(NCC(O)COc3ccc4cccnc4c3)cc2)cc(C(C)(C)C)c1O (stereo not given) |  |  |  |  |  | 23.3 | 
2 | 23.9 |  | CC(C)(C)c1cc(CCCOc2ccc(NCC(O)COc3ccc4ccncc4c3)cc2)cc(C(C)(C)C)c1O (stereo not given) |  |  |  |  |  | 26.9 | 
3 | 33.2 |  | Cc1c(C)c2c(c(C)c1O)CCC(C)(COc1ccc(NCC(O)COc3ccc4ccncc4c3)cc1)O2 (stereo not given) |  |  |  |  |  | 33 | 
4 | 76.3 | 130 | CC(C)(C)c1cc(CCCOc2ccc(NCC(O)COc3cccc4cnccc34)cc2)cc(C(C)(C)C)c1O (stereo not given) |  | 43.6 | 32.8 | 49.3 |  | 24.9 | 

Second part, the compound before the results:

Row | SMILES | cAMP production (pM min-1 well-1) [2] | cAMP production (pM min-1 well-1) [4] | Protection (Bos taurus [1]) [%] | Protection (Bos taurus [3]) [%] | Protection (Bos taurus [5]) [%] | Protection (Bos taurus [6]) [%] | Protection (Bos taurus [7]) [%] | cAMP production (COS-7) [pmol/min/well] | other results
5 | Cc1c(C)c2c(c(C)c1O)CCC(C)(COc1ccc(NCC(O)COc3cccc4cnccc34)cc1)O2 (stereo not given) | 41.6 | 142 | 115.2 | 39.4 | 49.3 | 94.4 | 54.8 | 28.7 | 
6 | Cc1c(C)c2c(c(C)c1O)CCC(C)(COc1ccc(NCC(O)COc3cccc4ncccc34)cc1)O2 (stereo not given) | 28.6 | 103 | 82.9 |  |  |  | 49.2 | 26.8 | Protection (Bos taurus [8]): 37.8%; Protection (Bos taurus [9]): 78.2%; Protection (Bos taurus [10]): 64.6%
7 | Cc1c(C)c2c(c(C)c1O)CCC(C)(COc1ccc(NCC(O)COc3cccc4[nH]c5ccccc5c34)cc1)O2 (stereo not given) | 22.3 |  |  |  |  |  |  | 31.5 | 
8 | Cc1c(C)c2c(c(C)c1O)CCC(C)(COc1ccc(NCC(O)COc3cccc4[nH]c5ncccc5c34)cc1)O2 (stereo not given) |  |  |  | 44.3 | 53.6 | 75.5 |  |  | 
9 | Cc1c(C)c2c(c(C)c1O)CCC(C)(C(=O)O)O2 (stereo not given) [TROLOX] |  |  | 75.2 | -21.4 |  |  | 31.4 |  | Protection (Bos taurus [9]): 64.8%; Protection (Bos taurus [10]): 7.6%
10 | COc1ccccc1OCCNCC(O)COc1cccc2[nH]c3ccccc3c12 (stereo not given) [CARVEDILOL] |  |  | -88.6 | 1 |  |  | 20 |  | Protection (Bos taurus [9]): 6.2%; Protection (Bos taurus [10]): -0.6%
11 | CC(C)(C)c1cc(CCCOc2ccc(NCC(O)COc3cccc4ncccc34)cc2)cc(C(C)(C)C)c1O (stereo not given) |  |  |  | 30.3 | 33.3 | 50.4 |  | 21.6 | Protection (Bos taurus [11]): 47.3%; Protection (Bos taurus [12]): 120.3%
